{"data": "Assay results collected from several papers", "note": "Each line is one published result; the experiments were not run side by side."}
{"SMILES": "CNc1ncc2c(/C=C/C(=O)N3CCCC(OC)C3)nn(Cc3cccc(C)c3)c2n1 (stereo not drawn)", "target or system": "FLO-1", "test": "cell growth or viability, resazurin", "conditions": "5 days", "measurement": "EC50", "result": "13800 nM"}
{"SMILES": "O=C1C=C2NCCc3c[nH]c(c32)C1=O", "target or system": "Plasmodium falciparum", "test": "parasite growth, SYBR Green", "test system": "DD2", "conditions": "blood stage", "measurement": "IC50", "result": "23700 nM"}
{"SMILES": "O=C(NO)c1ccc(CNc2nc3cccc(-c4ccc5c(c4)OCO5)n3n2)cc1", "target or system": "NCI-H460", "test": "cell growth or viability, SRB", "measurement": "GI50", "result": "680 nM"}
{"SMILES": "C=CC(=O)NC1CCN(c2ncc3ncnc(Nc4ccc(Oc5ccc6c(c5)ncn6C)c(C)c4)c3n2)CC1", "target or system": "SW900", "test": "cell growth or viability", "measurement": "EC50", "result": "46.3 nM"}
{"SMILES": "O=C(/C=C/c1cn(Cc2cn(-c3ccnc4cc(Cl)ccc34)nn2)c2ccccc12)c1ccc(F)cc1", "target or system": "Plasmodium falciparum", "test": "parasite growth, SYBR Green", "test system": "3D7", "conditions": "5 µM, blood stage", "measurement": "inhibition", "result": "15.8%"}
{"SMILES": "CNc1ncc2c(/C=C/C(=O)N3CCC(OC)CC3)nn(Cc3ccc(OC)cc3)c2n1", "target or system": "FLO-1", "test": "cell growth or viability, resazurin", "conditions": "5 days", "measurement": "EC50", "result": "1130 nM"}
{"SMILES": "C=C(F)C(=O)N1CCN(c2nc(OC[C@@H]3CCCN3C)nc3c2CCN(c2cccc4cccc(Cl)c24)C3)C[C@@H]1CC#N", "target or system": "KYSE-410", "test": "cell growth or viability, ATP luminescence", "conditions": "3D culture", "measurement": "IC50", "result": "107 nM"}
{"SMILES": "COc1cccc(C(=O)/C=C/c2cn(Cc3cn(-c4ccnc5cc(Cl)ccc45)nn3)c3ccccc23)c1", "target or system": "Plasmodium falciparum", "test": "parasite growth, SYBR Green", "test system": "3D7", "conditions": "5 µM, blood stage", "measurement": "inhibition", "result": "2.88%"}
{"SMILES": "Cn1cc2c3c1C(=O)C(NCCc1ccc(O)cc1)=CC3=[N+](C)CC2", "target or system": "Plasmodium falciparum", "test": "parasite growth, SYBR Green", "test system": "DD2", "conditions": "blood stage", "measurement": "IC50", "result": "48.4 nM"}
{"SMILES": "CNc1ncc2c(/C=C/C(=O)N3CCC(O)CC3)nn(CC3CCCC3)c2n1", "target or system": "FLO-1", "test": "cell growth or viability, resazurin", "conditions": "5 days", "measurement": "EC50", "result": "> 30000 nM"}
{"SMILES": "CCN(CC)CCCC(C)Nc1ccnc2cc(Cl)ccc12 (stereo not drawn)", "target or system": "Plasmodium falciparum", "test": "parasite growth, SYBR Green", "test system": "3D7", "conditions": "25 nM, blood stage", "measurement": "inhibition", "result": "52.5%"}
{"SMILES": "COC(=O)/C=C/c1nn(CC2CCCC2)c2ncnc(N)c12", "target or system": "FLO-1", "test": "cell growth or viability, resazurin", "conditions": "5 days", "measurement": "EC50", "result": "> 30000 nM"}
{"SMILES": "O=C1C(NCCc2ccc(O)cc2)=CC2=NCCc3c[nH]c1c32", "target or system": "Plasmodium falciparum", "test": "parasite growth, SYBR Green", "test system": "DD2", "conditions": "blood stage", "measurement": "IC50", "result": "291 nM"}
{"SMILES": "O=C(/C=C/c1cn(Cc2cn(-c3ccnc4cc(Cl)ccc34)nn2)c2ccccc12)c1cc(OCc2ccccc2)cc(OCc2ccccc2)c1", "target or system": "Plasmodium falciparum", "test": "parasite growth, SYBR Green", "test system": "3D7", "conditions": "10 µM, blood stage", "measurement": "inhibition", "result": "49%"}
{"SMILES": "CCOC(Cn1nc(/C=C/C(=O)N2CCC(OC)CC2)c2cnc(NC)nc21)OCC", "target or system": "FLO-1", "test": "cell growth or viability, resazurin", "conditions": "5 days", "measurement": "EC50", "result": "> 30000 nM"}
